Phagocyt inh: blocks phagocytosis by macrophages | J774A.1 macrophage IgG-bead phagocytosis, imaging | inhibition, % at 5 µM | 110,000 compounds, 0.07% hits | AID 1029;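 active = inhibition above the mean of the plate negative controls plus 5 SD, cut at about 13% in these data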;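 note: phagocytic index as fraction of beads internalized from green versus red external bead signal; plate controls were DMSO negative control for no effect and cytochalasin-D positive control for full effect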
Yeast lifespan up: extends the lifespan of yeast. S. cerevisiae growth with nicotinamide, OD615; deaD strain in restrictive glucose medium. inhibition of the nicotinamide effect, % at 10 µM. 130,000 compounds, 0.68% hits;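 active = inhibition above a set limit, placed 3 SD over the median of all compounds, cut at about 26% in these data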;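 note: 0% = nicotinamide-treated wells and 100% = cells grown without nicotinamide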
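Test system – modified budding yeast, DeaD strain · Compound – single dose 10 µM compound, 0.25% DMSO · Times – culture preincubation 4 h, compound exposure 48 h, both 30 °C · Detection – optical density (absorbance) at 615 nm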
MRP resist rev: reverses drug resistance mediated by MRP; 85,000 compounds, 0.04% hits; differential viability (reversal), % at 10 µM; H69AR cells + 2 uM doxorubicin, CellTiter-Glo, 72 h;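 active = viability drop by adding the cancer drug above about 55%, with treated viability meeting a 40% cutoff, limit read from the data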;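 note: viability without doxorubicin minus viability with 2 µM doxorubicin for each compound; larger differential means the compound sensitizes cells more to doxorubicin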
BB579 growth dn: reduces growth of yeast BB579 in restrictive medium; S. cerevisiae BB579 growth, OD615, 48 h; inhibition, % at 10 µM; 140,000 compounds, 0.51% hits; AID 804;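 active = inhibition above a set limit, 3 SD over the mean compound inhibition, cut at about 44% in these data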
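Test system: S. cerevisiae DeaD strain BB579 yeast; Medium: restrictive CSMM-D medium; Compound: one dose, 10 µM compound with 0.25% DMSO; Incubation: 4 h cell preincubation, 48 h compound exposure, 30 °C humidified; Signal: OD at 615 nm; Benchmarks: amphotericin B at 10 µg/mL as positive control.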
MRP-1 activ: activates MRP-1. H69AR cells + doxorubicin, viability rescue, CellTiter-Glo. viability increase, % at 10 µM. 140,000 compounds, 0.61% hits;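 active = viability gain under doxorubicin at or above a set limit, the compound median plus 3 SD, cut at about 4.7% in these data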;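 note: MRP-1 overexpressing cells given doxorubicin 25 µM after compound pretreatment; 18-22 h compound pretreatment then 72 h with doxorubicin before readout; 0% = doxorubicin-only wells and 100% = vehicle-treated cells without doxorubicin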
sdo1 growth: restores growth of sdo1-depleted yeast; z-score at 10 µM; 140,000 compounds, 0.21% hits; AID 817; S. cerevisiae sdo1-depleted JHY4D growth rescue, OD600 30 h; hits give high values; pdr5 snq2 efflux-pump mutant strain;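 active = z-score above 3 at both the 24 hr and the 30 hr optical density reads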;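 note: z-score against mean and SD of all compound wells on the same plate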
* marks the source's active call; other numbers are inactive results; / = no result shown; [ ] = another dose, or the depositor's remark. Sampled rows, rich in hits. Any-hit rate of the full collection: about 2.1%.

SMILES | Phagocyt inh | Yeast lifespan up | MRP resist rev | BB579 growth dn | MRP-1 activ | sdo1 growth
Cc1ccc(Cn2nnnc2CN2CCC(NC(=O)c3ccccc3F)CC2)cc1 | -0.4 | 0.8 | 21.2 | -32.1 | -2.7 | 0.52
CCOc1ccc(OCc2ccc(C(=O)N3N=C(C(F)F)CC3(O)C(F)F)o2)cc1 (configuration not stated) | -3.2 | -11.0 | / | 10.9 | -1.2 | -1.63
COCCn1c(SCC(=O)N2CCc3ccccc32)nc2c(c1=O)SC(C)C2 (configuration not stated) | / | / | -0.2 | / | / | /
Cc1cc(NC(=O)COC(=O)C2CCN(S(=O)(=O)c3cccc(Cl)c3Cl)CC2)no1 | -0.5 | -4.1 | -18.4 | -26.9 | -2.5 | -1.47
CC(C)(C)c1ccc(C(=O)NCCCN2CCN(CCCNC(=O)c3ccc(C(C)(C)C)cc3)CC2)cc1 | 0.8 | -3.8 | / | -14.6 | -5.0 | -0.42
Cn1c(=O)c2nc(-c3ccccc3)oc2c2ccccc21 | -3.2 | -23.0 | -9.0 | 78.4* | -4.5 | -2.77
CCCCCCNC(=O)c1c(O)c2ccccc2[nH]c1=O | -0.3 | 36.1* | 9.6 | -71.2 | 0.9 | -1.18
Cc1nnc(NC(=O)COc2ccccc2)s1 | -0.2 | -7.5 | 0.9 | -38.0 | 5.1* | 1.35
CC(C)COC(=O)Nc1ccc(C(=O)O)cc1 | / | -3.9 | 4.4 | -1.3 | -2.4 | 0.06
CCOC(=O)/C(=C\c1cccnc1)C(=O)c1cc(C(C)=O)c(Nc2ccccc2)s1 | 4.2 | 33.4* | 0.6 | -52.5 | -2.5 | -3.08
CSc1cccc(NC(=O)CN(C)S(=O)(=O)c2ccccc2)c1 | -1.4 | -8.9 | 9.9 | -34.9 | -1.3 | -1.16
Cc1cccc(-c2cc3nc(C)cc(NCCCN(C)C)n3n2)c1 | -1.4 | -9.8 | 9.1 | 10.0 | -3.8 | 0.72
CCc1ccc(C(=O)CN2C(=O)NC(C)(CCc3ccccc3)C2=O)cc1 (configuration not stated) | -1.1 | 46.2* | / | -27.7 | 3.7 | -0.43
CCc1cc2c3c(c1)C(C)CC(C)(C)N3C(=O)C2=O (configuration not stated) | -4.5 | 27.7* | / | -24.8 | -3.4 | -0.72
COc1ccc(C(=O)NC(=S)NNC(=O)c2ccc(NC(=O)C(C)C)cc2)cc1 | -2.5 | 33.5* | / | -21.3 | 0.2 | 0.44
COc1ccc(NCc2ccc([N+](=O)[O-])s2)c(OC)c1 | -7.1 | -7.7 | / | 99.7* | -5.5 | -0.07
Cc1nonc1NC(=O)CSc1nc(C2CCCCC2)nc2ccccc12 | -0.7 | 61.3* | -0.1 | -33.0 | -2.5 | -1.66
CC(C)c1ccc(NC(=S)NCCc2c[nH]c3ccccc23)cc1 | / | -5.3 | / | 54.9* | -3.3 | -2.32
CC(C)C(=O)N1CCN(c2ccccc2NC(=O)c2cccc(Cl)c2)CC1 | / | -13.7 | 78.1* | -22.4 | -2.8 | 1.85
N=C(N)SCc1ccccn1 | 0.6 | 3.3 | / | -17.9 | 6.3* | 0.57
CN(C)CC(C(=O)c1ccccc1)c1ccccc1 (configuration not stated) | / | 100.7* | 0.5 | -37.9 | -2.7 | -2.7
CCNc1ccc(C(=O)OCC(=O)c2cc(C)n(Cc3ccc4c(c3)OCO4)c2C)cc1[N+](=O)[O-] | -4.9 | 1.8 | / | -13.6 | 5.2* | 0.09
COc1cc(OC)nc(-n2ncc(Br)c(Br)c2=O)n1 | -0.2 | 38.3* | / | -24.6 | -5.7 | -0.72
C=CCn1c(Cc2cccs2)nnc1SC/C=C/c1ccccc1 | 0.7 | 1.3 | 15.5 | -85.8 | -0.8 | -1.19
N#C/C(=C\c1ccccc1)C(=O)N(c1ccccn1)C1CCCCC1 | -3.9 | 62.9* | / | -39.7 | -0.2 | -1.79
SMILES | Phagocyt inh | Yeast lifespan up | MRP resist rev | BB579 growth dn | MRP-1 activ | sdo1 growth
Oc1ccc(NCc2ccccc2OCc2ccccc2F)cc1 | -3.7 | 27.0* | / | -28.1 | -5.8 | -0.17
CCN(CC)CCN(Cc1cc2cc(C)cc(C)c2[nH]c1=O)C(=S)NCc1ccco1 | -8.1 | 17.6 | / | -29.5 | 22.6* | 0.85
O=C(N/N=C/c1cc2c3c(c1O)CCCN3CCC2)c1ccccc1O | -0.3 | 2.4 | / | 62.4* | -4.5 | 0.21
O=C(O)CCS(=O)(=O)c1nc(-c2cccs2)cc(C(F)(F)F)n1 | -1.1 | 19.4 | -22.0 | -41.8 | -1.1 | -0.22
CCOC(=O)c1ccccc1NC(=O)Cc1ccccc1OC | / | / | 7.6 | -45.0 | 0.1 | -0.7
CCC1CC(C)(C(=O)Nc2ccc(S(N)(=O)=O)cc2)OC1=O (configuration not stated) | 4.0 | 48.7* | -0.2 | -8.1 | 0.4 | 0.12
Cc1ccc(-n2nnnc2SCC(=O)NC2CCCc3ccccc32)c(C)c1 (configuration not stated) | 0.1 | -1.9 | / | -47.5 | 0.7 | -0.53
O=C(O)c1cccc(N2C(=O)C3CC=C(Cl)CC3C2=O)c1 (configuration not stated) | -0.1 | 3.0 | -8.3 | 4.1 | 10.3* | 0.32
